Legend:
[1] = biological target: T1, RGS17ΔN–Gαo interaction in HEK293T cells (Homo sapiens, UniProt Q9UGC6); assay: Confocal localization of GFP-RGS17ΔN cotransfected with hGαo; type: cell-based; settings: for delocalization of RGS17ΔN from the cell membrane: 100 µM; for delocalization of RGS17ΔN from the cell membrane, GFP signal quantification: 10 µM, longer time course
T1 sequence (Q9UGC6 61-210): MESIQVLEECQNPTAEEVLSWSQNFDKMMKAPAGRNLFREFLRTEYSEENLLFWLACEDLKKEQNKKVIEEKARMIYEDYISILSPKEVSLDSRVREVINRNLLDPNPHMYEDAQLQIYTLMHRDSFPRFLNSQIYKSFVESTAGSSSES

[2] = system: RGS17ΔN–Gαo interaction in HEK293T cells; assay: as above; type: cell-based; settings: 100 µM, imaging time course
RGS17 [3] = biological target: T2, RGS17 (Homo sapiens, UniProt Q9UGC6); assay: Differential scanning fluorimetry; type: binding; settings: DSF
T2 sequence (Q9UGC6 72-206 limits assumed): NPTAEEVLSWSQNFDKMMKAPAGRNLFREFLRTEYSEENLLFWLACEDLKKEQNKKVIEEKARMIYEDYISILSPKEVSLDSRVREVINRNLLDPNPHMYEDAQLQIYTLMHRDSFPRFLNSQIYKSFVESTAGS

RGS17 [4] = biological target: T2, RGS17; assay: Isothermal titration calorimetry; type: binding; settings: for change in enthalpy ΔH / entropic change TΔS / protein:ligand binding stoichiometry / ΔG binding: ITC
RGS17ΔN (1ZV4 construct) = biological target: T3, RGS17ΔN (1ZV4 construct) (Homo sapiens, UniProt Q9UGC6); assay: Covalent modification of RGS17 by ESI-TOFMS; type: binding; settings: ESITOFMS, 5:1 test compound to RGS17, 72 h
T3 sequence (Q9UGC6 72-206): T2 sequence (Q9UGC6 72-206 limits assumed)
Procedure, shortened: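 Protein: RGS17ΔN (1ZV4 construct) at 20 µM in 25 mM HEPES, 100 mM NaCl, 5% DMSO, pH 8. Incubated at 4 °C for 72 h with or without 100 µM test compound. Dialysed 24 h at 4 °C against 25 mM NH4HCO3 and 100 µM NaCl to remove noncovalent compound, with a second dialysis for some compounds. Analysed by direct-infusion positive-mode ESI-TOF with spectral deconvolution.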

[5] = biological target: T4, RGS17–Gαo interaction in HEK293T cells (Homo sapiens, UniProt Q9UGC6); assay: Confocal localization of GFP full-length RGS17 cotransfected with Gαo; type: cell-based; settings: 100 µM, 10 min
T4 sequence (Q9UGC6 1-210): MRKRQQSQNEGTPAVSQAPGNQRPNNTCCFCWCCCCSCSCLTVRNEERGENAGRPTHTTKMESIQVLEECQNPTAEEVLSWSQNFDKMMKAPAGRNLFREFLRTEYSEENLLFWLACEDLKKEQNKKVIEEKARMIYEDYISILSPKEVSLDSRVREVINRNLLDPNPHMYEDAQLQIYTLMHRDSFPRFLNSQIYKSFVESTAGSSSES
Procedure, shortened: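 HEK293T cells were plated at 25 000 per well on poly-D-lysine-coated glass-bottom plates and held overnight at 37 °C, 5% CO2. They were cotransfected with hGαo (pcDNA 3.1(+)) and pAcGFP-RGS17FL using Lipofectamine 2000. At 24 h the medium was replaced with serum-free, phenol-red-free DMEM. Test compound was added at 2× in that medium to give 1× final (0.07–0.8% DMSO). Live cells were imaged by confocal microscopy.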

A549 lung tumor cells = assay: Growth of A549 lung tumor cells; type: cell-based; settings: up to 1 µM, 6 days in culture, relative to DMSO control
Procedure, shortened: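 Subconfluent A549 cells were trypsinized, counted and plated at 1000 per well in 24-well plates, then left to attach overnight. Triplicate wells received test compound or matched DMSO (≤0.2% final). Confluence was imaged every 2 h for 6 days, with images checked to exclude morphology effects. Change in confluence was expressed relative to DMSO and plotted against concentration. IC50 was solved by linear regression at 0.5 relative growth.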

PC3E cells = assay: Prostate tumor cell growth, PC3E; type: cell-based; settings: for inhibition of PC3E cell growth: dose-response; for sensitization of PC3E cells by overexpression of RGS17: transient transfection, data not shown
TEM4-18 cells = assay: Prostate tumor cell growth, TEM4-18; type: cell-based; settings: dose-response
RWPE-1 cells = assay: Prostate cell growth, RWPE-1; type: cell-based; settings: immortalized epithelial, normal cells
CREB phosphorylation = CREB phosphorylation upon stimulation with forskolin; type: cell-based; settings: compared to DMSO-treated controls, data not shown
[6] = Solubility in aqueous buffer for ITC; type: physicochemical; settings: at the high concentration needed for the ITC experiment
Gα protein = Gα protein (Homo sapiens, UniProt P09471); assay: Differential scanning fluorimetry; type: binding; settings: DSF, data not shown
Gα protein, sequence (P09471 whole entry): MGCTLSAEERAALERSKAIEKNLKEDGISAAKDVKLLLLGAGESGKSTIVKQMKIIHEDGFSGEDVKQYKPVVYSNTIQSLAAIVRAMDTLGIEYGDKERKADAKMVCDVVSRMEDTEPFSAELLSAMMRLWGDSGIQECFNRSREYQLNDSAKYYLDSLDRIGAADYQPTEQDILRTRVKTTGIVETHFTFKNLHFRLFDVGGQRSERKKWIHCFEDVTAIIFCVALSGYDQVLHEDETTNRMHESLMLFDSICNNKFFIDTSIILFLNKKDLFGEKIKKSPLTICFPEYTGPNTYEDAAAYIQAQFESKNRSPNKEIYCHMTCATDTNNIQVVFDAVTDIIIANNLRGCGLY

SMILES | delocalization of RGS17ΔN from the cell membrane [1] | gross morphological changes indicative of cytotoxicity [2] | melting temperature (Tm) shift for RGS17 (RGS17 [3]) | Kd (RGS17 [4]) [nM] | change in enthalpy ΔH (RGS17 [4]) [kcal/mol] | entropic change TΔS (RGS17 [4]) [kcal/mol] | protein:ligand binding stoichiometry (RGS17 [4]) | ΔG binding (RGS17 [4]) [kcal/mol] | covalent adduct formation with RGS17 (RGS17ΔN (1ZV4 construct)) | localization of GFP full-length RGS17 [5] | delocalization of RGS17ΔN from the cell membrane, GFP signal quantification [1] | inhibition of A549 cell growth (A549 lung tumor cells) | inhibition of PC3E cell growth (PC3E cells) | sensitization of PC3E cells by overexpression of RGS17 (PC3E cells) | inhibition of TEM4-18 cell growth (TEM4-18 cells) | growth arrest of RWPE-1 cells (RWPE-1 cells) | reduction of CREB phosphorylation (CREB phosphorylation) | solubility in aqueous buffer [6] | shift in Tm for the G protein (Gα protein)
Cc1ccc(-n2sc(=O)n(Cc3ccc(F)cc3)c2=O)cc1 [CCG-50014, reference compound] | did not result in RGS17ΔN delocalization from the membrane | significant cell shrinkage |  |  |  |  |  |  |  |  |  |  |  |  |  |  |  |  | 
C[n+]1cc2c3c(ccc2c2ccc4cc5c(cc4c21)OCO5)OCO3 [compound 1, sanguinarine] | disrupt RGS17–Gα interaction | lack of gross morphological changes | only minor melting temperature (Tm) shifts | 1000 | -0.148 | 8.0202 | 0.82 | -8.168 | could not be detected | remained at the membrane | loss of this enrichment at T = final | sub-micromolar inhibition | inhibited the growth | did not result in a sensitization | inhibited the growth | caused growth arrest | trended toward the proposed mechanism |  | 
CC1=C(O)C(=O)C=C2C1=CC=C1[C@@]2(C)CC[C@@]2(C)[C@@H]3C[C@](C)(C(=O)O)CC[C@]3(C)CC[C@]12C [compound 2, celastrol] | disrupt RGS17–Gα interaction | lack of gross morphological changes | only minor melting temperature (Tm) shifts |  |  |  |  |  | both singly and doubly adducted species |  | loss of this enrichment at T = final | sub-micromolar inhibition | inhibited the growth | did not result in a sensitization | inhibited the growth | caused growth arrest |  | not soluble | 
CC(C)=CCC[C@]1(C)C=Cc2c(O)c3c(c(CC=C(C)C)c2O1)O[C@]12C(=C[C@@H]4C[C@H]1C(C)(C)O[C@@]2(C/C=C(/C)C(=O)O)C4=O)C3=O [compound 3, (−)-gambogic acid] |  |  |  |  |  |  |  |  |  |  |  |  |  |  |  |  |  |  | drastic negative shift
O=c1c(-c2cc(O)c(O)c(O)c2)coc2cc(O)c(O)c(O)c12 [compound 4, irigenol] | disrupt RGS17–Gα interaction | lack of gross morphological changes | only minor melting temperature (Tm) shifts |  | -2.158 | 6.2313 | 0.33 | -8.389 | could not be detected |  | demonstrated the same trend | did not demonstrate any level of growth inhibition |  |  |  |  | trended toward the proposed mechanism |  | 
